In ChEMBL document CHEMBL1955790, “One pot synthesis and anticancer activity of dimeric phloroglucinols” (Bioorg Med Chem Lett, 2012):

Assays:
HCT-116 [1] = experiment: Growth inhibition of human HCT116 cells at 500 nM after 48 hrs by WST-8 assay; format: functional; conditions: HCT-116, 48 h, read-out: GI
Summary of the method: (§1)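 ATCC cells kept in DMEM with 10% FBS and antibiotics at 37 °C, 5% CO2. Seeded 5×10^3/well, incubated overnight, then treated with compound for 48 h against a DMSO vehicle control (≤0.1%). CCK-8 (WST-8) reduction by live-cell dehydrogenases read at 450 nm (corrected 650 nm) after 4 h at 37 °C. Viable cells expressed as % of the DMSO control.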

NCI-H460 [2] = experiment: Cytotoxicity against human NCI-H460 cells after 48 hrs by WST-8 assay; format: functional, cell-based; conditions: NCI-H460, 48 h
Summary of the method: (§2)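 ATCC cells kept in DMEM with 10% FBS, penicillin/streptomycin at 37 °C, 5% CO2. Seeded 5×10^3/well and left overnight, then exposed to a range of concentrations with DMSO vehicle (≤0.1%) as control. After 48 h, CCK-8 (WST-8) was added for 4 h at 37 °C and A450 read, corrected to 650 nm. Viability is % of DMSO control. IC50 was taken from log cytotoxicity curves.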

PANC-1 [3] = experiment: Cytotoxicity against human PANC1 cells after 48 hrs by WST-8 assay; format: functional, cell-based; conditions: PANC-1, 48 h; summary of the method: as §2
Calu-1 [4] = experiment: Cytotoxicity against human Calu1 cells after 48 hrs by WST-8 assay; format: functional, cell-based; conditions: Calu-1, 48 h; summary of the method: as §2
ACHN [5] = experiment: Cytotoxicity against human ACHN cells after 48 hrs by WST-8 assay; format: functional, cell-based; summary of the method: as §2
NCI-H460 [6] = experiment: Growth inhibition of human NCI-H460 cells at 500 nM after 48 hrs by WST-8 assay; format: functional; conditions: NCI-H460, 48 h, read-out: GI; summary of the method: as §1
MCF-10A = experiment: Cytotoxicity against human MCF10A cells after 48 hrs by WST-8 assay; format: cell-based; summary of the method: as §2
HCT-116 [7] = experiment: Cytotoxicity against human HCT116 cells after 48 hrs by WST-8 assay; format: functional, cell-based; conditions: HCT-116, 48 h; summary of the method: as §2
ACHN [8] = experiment: Growth inhibition of human ACHN cells at 500 nM after 48 hrs by WST-8 assay; format: functional; conditions: read-out: GI; summary of the method: as §1
Calu-1 [9] = experiment: Growth inhibition of human Calu1 cells at 500 nM after 48 hrs by WST-8 assay; format: functional; conditions: Calu-1, 48 h, read-out: GI; summary of the method: as §1
PANC-1 [10] = experiment: Growth inhibition of human PANC1 cells at 500 nM after 48 hrs by WST-8 assay; format: functional; conditions: PANC-1, 48 h, read-out: GI; summary of the method: as §1
ACHN [11] = experiment: Growth inhibition of human ACHN cells at 10 uM after 48 hrs by WST-8 assay; format: functional; conditions: read-out: GI; summary of the method: as §1
NCI-H460 [12] = experiment: Growth inhibition of human NCI-H460 cells at 10 uM after 48 hrs by WST-8 assay; format: functional; conditions: NCI-H460, 48 h, read-out: GI; summary of the method: as §1
Calu-1 [13] = experiment: Growth inhibition of human Calu1 cells at 10 uM after 48 hrs by WST-8 assay; format: functional; conditions: Calu-1, 48 h, read-out: GI; summary of the method: as §1
PANC-1 [14] = experiment: Growth inhibition of human PANC1 cells at 10 uM after 48 hrs by WST-8 assay; format: functional; conditions: PANC-1, 48 h, read-out: GI; summary of the method: as §1
HCT-116 [15] = experiment: Growth inhibition of human HCT116 cells at 10 uM after 48 hrs by WST-8 assay; format: functional; conditions: HCT-116, 48 h, read-out: GI; summary of the method: as §1

Nc1ccn([C@@H]2O[C@H](CO)[C@@H](O)C2(F)F)c(=O)n1 [GEMCITABINE]
inhibition of growth at 0.5 µM (HCT-116 [1]): 86%
IC50 (NCI-H460 [2]): 0.23 µM
IC50 (PANC-1 [3]): 0.11 µM
IC50 (Calu-1 [4]): 0.52 µM
IC50 (ACHN [5]): 0.48 µM
inhibition of growth at 0.5 µM (NCI-H460 [6]): 81%
IC50 (MCF-10A): > 10 µM
IC50 (HCT-116 [7]): 0.32 µM
inhibition of growth at 0.5 µM (ACHN [8]): 77%
inhibition of growth at 0.5 µM (Calu-1 [9]): 74%
inhibition of growth at 0.5 µM (PANC-1 [10]): 83%

CC(C)CC(=O)c1c(O)c(C=O)c(O)c(C(c2ccc3c(c2)OCO3)c2c(O)c(C=O)c(O)c(C(=O)CC(C)C)c2O)c1O
inhibition of growth at 10 µM (ACHN [11]): 53%
IC50 (NCI-H460 [2]): 8.6 µM
inhibition of growth at 10 µM (NCI-H460 [12]): 51%
IC50 (PANC-1 [3]): 8.8 µM
IC50 (Calu-1 [4]): 9.2 µM
IC50 (ACHN [5]): 8.9 µM
IC50 (MCF-10A): 25.9 µM
inhibition of growth at 10 µM (Calu-1 [13]): 54%
IC50 (HCT-116 [7]): 9.5 µM
inhibition of growth at 10 µM (PANC-1 [14]): 55%
inhibition of growth at 10 µM (HCT-116 [15]): 50%

CC(C)CC(=O)c1c(O)c(C(=O)CC(C)C)c(O)c(C(c2ccc(-c3ccccc3)cc2)c2c(O)c(C(=O)CC(C)C)c(O)c(C(=O)CC(C)C)c2O)c1O
inhibition of growth at 10 µM (ACHN [11]): 59%
IC50 (NCI-H460 [2]): 8.3 µM
inhibition of growth at 10 µM (NCI-H460 [12]): 54%
IC50 (PANC-1 [3]): 9.1 µM
IC50 (Calu-1 [4]): 7.9 µM
IC50 (ACHN [5]): 8.9 µM
IC50 (MCF-10A): > 26.3 µM
inhibition of growth at 10 µM (Calu-1 [13]): 52%
IC50 (HCT-116 [7]): 8.6 µM
inhibition of growth at 10 µM (PANC-1 [14]): 54%
inhibition of growth at 10 µM (HCT-116 [15]): 55%

CC(C)CC(=O)c1c(O)c(C(=O)CC(C)C)c(O)c(C(c2ccc(C(F)(F)F)cc2C(F)(F)F)c2c(O)c(C(=O)CC(C)C)c(O)c(C(=O)CC(C)C)c2O)c1O
inhibition of growth at 10 µM (ACHN [11]): 57%
IC50 (NCI-H460 [2]): 8.6 µM
inhibition of growth at 10 µM (NCI-H460 [12]): 64%
IC50 (PANC-1 [3]): 8.3 µM
IC50 (Calu-1 [4]): 8.5 µM
IC50 (ACHN [5]): 8.8 µM
IC50 (MCF-10A): 27.6 µM
inhibition of growth at 10 µM (Calu-1 [13]): 65%
IC50 (HCT-116 [7]): 9.2 µM
inhibition of growth at 10 µM (PANC-1 [14]): 60%
inhibition of growth at 10 µM (HCT-116 [15]): 61%

CC(C)CC(=O)c1c(O)c(C=O)c(O)c(C(c2cccnc2)c2c(O)c(C=O)c(O)c(C(=O)CC(C)C)c2O)c1O
inhibition of growth at 10 µM (ACHN [11]): 71%
IC50 (NCI-H460 [2]): 5.8 µM
inhibition of growth at 10 µM (NCI-H460 [12]): 68%
IC50 (PANC-1 [3]): 6.1 µM
IC50 (Calu-1 [4]): 6.3 µM
IC50 (ACHN [5]): 5.7 µM
IC50 (MCF-10A): > 30 µM
inhibition of growth at 10 µM (Calu-1 [13]): 66%
IC50 (HCT-116 [7]): 5.5 µM
inhibition of growth at 10 µM (PANC-1 [14]): 67%
inhibition of growth at 10 µM (HCT-116 [15]): 69%

CC(C)CC(=O)c1c(O)c(C=O)c(O)c(C(c2ccc3c(c2)Cc2ccccc2-3)c2c(O)c(C=O)c(O)c(C(=O)CC(C)C)c2O)c1O
inhibition of growth at 10 µM (ACHN [11]): 50%
IC50 (NCI-H460 [2]): 9.2 µM
inhibition of growth at 10 µM (NCI-H460 [12]): 54%
IC50 (PANC-1 [3]): 9.6 µM
IC50 (Calu-1 [4]): 8.8 µM
IC50 (ACHN [5]): 9.9 µM
IC50 (MCF-10A): 26.2 µM
inhibition of growth at 10 µM (Calu-1 [13]): 58%
IC50 (HCT-116 [7]): 9.4 µM
inhibition of growth at 10 µM (PANC-1 [14]): 57%
inhibition of growth at 10 µM (HCT-116 [15]): 52%

CC(=O)c1c(O)c(C(C)=O)c(O)c(C(c2cccs2)c2c(O)c(C(C)=O)c(O)c(C(C)=O)c2O)c1O
inhibition of growth at 10 µM (ACHN [11]): 57%
IC50 (NCI-H460 [2]): 8.9 µM
inhibition of growth at 10 µM (NCI-H460 [12]): 54%
IC50 (PANC-1 [3]): 9.4 µM
IC50 (Calu-1 [4]): 9.7 µM
IC50 (ACHN [5]): 9.2 µM
IC50 (MCF-10A): > 30 µM
inhibition of growth at 10 µM (Calu-1 [13]): 0%
IC50 (HCT-116 [7]): 9.9 µM
inhibition of growth at 10 µM (PANC-1 [14]): 64%
inhibition of growth at 10 µM (HCT-116 [15]): 55%

CC(C)CC(=O)c1c(O)cc(O)c(C=O)c1O
inhibition of growth at 10 µM (ACHN [11]): 52%
IC50 (NCI-H460 [2]): 9.4 µM
inhibition of growth at 10 µM (NCI-H460 [12]): 58%
IC50 (PANC-1 [3]): 8.5 µM
IC50 (Calu-1 [4]): 9.1 µM
IC50 (ACHN [5]): 8.9 µM
IC50 (MCF-10A): > 27.3 µM
inhibition of growth at 10 µM (Calu-1 [13]): 59%
IC50 (HCT-116 [7]): 9.7 µM
inhibition of growth at 10 µM (PANC-1 [14]): 50%
inhibition of growth at 10 µM (HCT-116 [15]): 57%

CC(C)CC(=O)c1c(O)c(C(=O)CC(C)C)c(O)c(C(c2cccs2)c2c(O)c(C(=O)CC(C)C)c(O)c(C(=O)CC(C)C)c2O)c1O
inhibition of growth at 10 µM (ACHN [11]): 50%
IC50 (NCI-H460 [2]): 9.1 µM
inhibition of growth at 10 µM (NCI-H460 [12]): 54%
IC50 (PANC-1 [3]): 8.5 µM
IC50 (Calu-1 [4]): 8.9 µM
IC50 (ACHN [5]): > 10 µM
IC50 (MCF-10A): > 30 µM
inhibition of growth at 10 µM (Calu-1 [13]): 62%
IC50 (HCT-116 [7]): 8.9 µM
inhibition of growth at 10 µM (PANC-1 [14]): 60%
inhibition of growth at 10 µM (HCT-116 [15]): 57%

CC(C)CC(=O)c1c(O)c(C(=O)CC(C)C)c(O)c(C(c2ccc3c(c2)OCO3)c2c(O)c(C(=O)CC(C)C)c(O)c(C(=O)CC(C)C)c2O)c1O
inhibition of growth at 10 µM (ACHN [11]): 67%
IC50 (NCI-H460 [2]): 6.6 µM
inhibition of growth at 10 µM (NCI-H460 [12]): 63%
IC50 (PANC-1 [3]): 7.2 µM
IC50 (Calu-1 [4]): 6.5 µM
IC50 (ACHN [5]): 6.7 µM
IC50 (MCF-10A): > 30 µM
inhibition of growth at 10 µM (Calu-1 [13]): 62%
IC50 (HCT-116 [7]): 7.1 µM
inhibition of growth at 10 µM (PANC-1 [14]): 69%
inhibition of growth at 10 µM (HCT-116 [15]): 60%

CC(C)CC(=O)c1c(O)c(C(=O)CC(C)C)c(O)c(C(c2cc3ccccc3s2)c2c(O)c(C(=O)CC(C)C)c(O)c(C(=O)CC(C)C)c2O)c1O
inhibition of growth at 10 µM (ACHN [11]): 54%
IC50 (NCI-H460 [2]): 9.7 µM
inhibition of growth at 10 µM (NCI-H460 [12]): 54%
IC50 (PANC-1 [3]): 9.8 µM
IC50 (Calu-1 [4]): 9.5 µM
IC50 (ACHN [5]): 9.9 µM
IC50 (MCF-10A): > 30 µM
inhibition of growth at 10 µM (Calu-1 [13]): 54%
IC50 (HCT-116 [7]): 9.8 µM
inhibition of growth at 10 µM (PANC-1 [14]): 59%
inhibition of growth at 10 µM (HCT-116 [15]): 65%
